A short description of series [1]: Cytotoxicity against human NZOV9 cells expressing PI3K p110alpha Y1021C mutant assessed as growth inhibition after 5 days by [3H]-thymidine incorporation assay. It is filed as functional, cell-based. An outline of the steps: (§1)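 NZB5 (medulloblastoma, wild-type p110α) and NZOV9 (ovarian endometrioid adenocarcinoma, Y1021C p110α) cells cultured with drug for 5 days; proliferation by [³H]-thymidine incorporation at end; IC50 as 50% inhibition versus controls, averaged over at least two determinations.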

Series [2] can be described thus: Cytotoxicity against human NZB5 cells expressing wild type PI3K p110alpha assessed as growth inhibition after 5 days by [3H]-thymidine incorporation assay. It is filed as functional, cell-based. Summed up: as §1
Series [3] concerns the target PI3-kinase p110-delta/p85-alpha (Homo sapiens, UniProt O00329). Nature of the series: Inhibition of recombinant PI3K p110delta/p85alpha (unknown origin) using phosphotidylinositol as susbstrate after 1 hr by thin layer paper chromatographic analysis in presence of [gamma-33P]ATP. It is filed as protein-complex assay.
Another series addresses PI3K p110 beta/p85 alpha (Homo sapiens, UniProt P42338). Put plainly: Inhibition of recombinant PI3K p110beta/p85alpha (unknown origin) using phosphotidylinositol as susbstrate after 1 hr by thin layer paper chromatographic analysis in presence of [gamma-33P]ATP. It is filed as protein-complex assay.
The target of series [4] is PI3-kinase p110-alpha/p85-alpha (Homo sapiens, UniProt P42336). Nature of the series: Inhibition of recombinant PI3K p110alpha/p85alpha (unknown origin) using phosphotidylinositol as susbstrate after 1 hr by thin layer paper chromatographic analysis in presence of [gamma-33P]ATP. The format is protein-complex assay.
Sequence of PI3-kinase p110-alpha/p85-alpha (P27986 whole entry): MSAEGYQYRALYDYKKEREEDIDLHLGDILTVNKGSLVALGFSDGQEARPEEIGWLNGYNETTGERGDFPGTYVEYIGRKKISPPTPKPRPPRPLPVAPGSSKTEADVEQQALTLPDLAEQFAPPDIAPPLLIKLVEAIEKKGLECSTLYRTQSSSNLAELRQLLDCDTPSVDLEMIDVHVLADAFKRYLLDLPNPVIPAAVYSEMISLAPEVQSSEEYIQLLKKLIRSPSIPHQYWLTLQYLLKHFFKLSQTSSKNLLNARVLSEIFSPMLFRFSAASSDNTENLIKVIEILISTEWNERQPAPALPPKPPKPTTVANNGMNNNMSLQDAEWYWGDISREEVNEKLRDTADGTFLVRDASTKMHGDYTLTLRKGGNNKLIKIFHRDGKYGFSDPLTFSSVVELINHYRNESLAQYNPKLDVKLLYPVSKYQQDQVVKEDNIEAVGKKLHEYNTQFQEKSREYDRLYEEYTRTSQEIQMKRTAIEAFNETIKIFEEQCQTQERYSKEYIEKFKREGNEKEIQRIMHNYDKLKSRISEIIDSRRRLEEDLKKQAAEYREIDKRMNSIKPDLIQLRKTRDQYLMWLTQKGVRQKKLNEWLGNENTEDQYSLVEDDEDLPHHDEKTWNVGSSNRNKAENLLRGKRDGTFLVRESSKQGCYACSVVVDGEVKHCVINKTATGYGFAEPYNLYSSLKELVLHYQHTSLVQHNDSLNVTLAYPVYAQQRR
Sequence of PI3-kinase p110-alpha/p85-alpha (P42336 whole entry): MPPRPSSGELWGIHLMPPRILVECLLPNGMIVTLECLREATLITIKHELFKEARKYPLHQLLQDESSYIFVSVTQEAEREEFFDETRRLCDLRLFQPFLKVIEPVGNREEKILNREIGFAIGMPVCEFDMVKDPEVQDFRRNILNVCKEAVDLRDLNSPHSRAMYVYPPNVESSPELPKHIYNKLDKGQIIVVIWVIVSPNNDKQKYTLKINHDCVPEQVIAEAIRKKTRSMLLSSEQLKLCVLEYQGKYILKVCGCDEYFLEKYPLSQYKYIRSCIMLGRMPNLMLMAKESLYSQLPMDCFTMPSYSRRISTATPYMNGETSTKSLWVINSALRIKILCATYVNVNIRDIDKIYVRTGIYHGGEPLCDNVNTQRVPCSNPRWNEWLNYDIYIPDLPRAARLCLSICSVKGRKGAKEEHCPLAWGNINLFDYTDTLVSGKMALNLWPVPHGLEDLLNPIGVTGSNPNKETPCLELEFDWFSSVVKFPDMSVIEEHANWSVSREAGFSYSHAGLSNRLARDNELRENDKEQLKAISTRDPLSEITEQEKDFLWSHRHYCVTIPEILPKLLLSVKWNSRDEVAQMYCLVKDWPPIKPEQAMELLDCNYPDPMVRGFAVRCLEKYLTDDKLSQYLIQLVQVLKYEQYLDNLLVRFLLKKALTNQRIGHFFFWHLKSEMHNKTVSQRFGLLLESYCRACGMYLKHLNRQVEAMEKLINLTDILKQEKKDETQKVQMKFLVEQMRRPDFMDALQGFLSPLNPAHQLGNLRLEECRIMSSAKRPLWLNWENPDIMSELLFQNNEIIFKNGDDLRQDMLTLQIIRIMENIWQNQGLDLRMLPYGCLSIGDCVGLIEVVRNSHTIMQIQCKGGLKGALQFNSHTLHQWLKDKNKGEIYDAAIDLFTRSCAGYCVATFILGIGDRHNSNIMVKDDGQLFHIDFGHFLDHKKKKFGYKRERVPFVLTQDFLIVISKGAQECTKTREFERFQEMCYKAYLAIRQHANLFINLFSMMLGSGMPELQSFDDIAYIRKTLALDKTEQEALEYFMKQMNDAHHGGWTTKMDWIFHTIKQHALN
Series [5] in a line: Aqueous solubility of the compound in water by HPLC analysis. The format is physicochemical. An outline of the steps: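 Solid mixed with water to make 2 mM, sonicated 15 min, centrifuged; supernatant diluted 2-fold, recentrifuged, analysed by C18 HPLC (acetonitrile/45 mM ammonium formate pH 3.5 gradient); peak area compared with DMSO standard.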
The subject of series [6] is Mus musculus. Put plainly: Toxicity in rag1-deficient mouse xenografted with human U87MG cells assessed as body weight loss at 15 mg/kg, ip qd after 14 days relative to control. It is filed as organism-based, U-87MG ATCC. Further details: dose 15 mg/kg, route intraperitoneal. Particulars: in vivo, 336 h.
Series [7] in a line: Antitumor activity against human U87MG cells xenografted in rag1-deficient mouse assessed as tumor growth inhibition at 15 mg/kg, ip qd measured after 7 days relative to control. Particulars: U-87 MG, 168 h, read-out: TGI. For orientation: Xenograft models place foreign cells or tissue in a host animal.
In series [8] the test system is Mus musculus. Nature of the series: Toxicity in rag1-deficient mouse xenografted with human U87MG cells assessed as body weight loss at 60 mg/kg, ip qd after 14 days relative to control. Particulars: in vivo, 336 h. It is filed as organism-based, U-87MG ATCC. Further details: dose 60 mg/kg, route intraperitoneal.
Series [9] can be described thus: Half life in C57 mouse at 10 mg/kg, ip. To be noted: in vivo. It is filed as ADME, organism-based. Further details: dose 10 mg/kg, route intraperitoneal. Summed up:
(§2)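 Male specific pathogen-free age-matched C57 mice; single 10 mg/kg i.p. dose in 10% EtOH; animals culled at multiple time points; blood by cardiac puncture into EDTA, plasma separated by centrifugation, protein precipitated in MeOH.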

Series [10] deals with T1, Phosphatidylinositol 4,5-bisphosphate 3-kinase catalytic subunit alpha isoform (Homo sapiens, UniProt P42336, H1047R). Nature of the series: Inhibition of PI3K p110alpha H1047R mutant in human HCT116 cells assessed as inhibition of AKT/PKB phosphorylation at Thr308 incubated for 15 mins prior to insulin stimulation measured after 5 mins by immunoblot analysis. It is filed as cell-based, HCT-116. On the technique in general: A western blot detects proteins with antibodies after separation by electrophoresis.
T1 sequence (P42336 whole entry H1047R, canonical isoform): as the sequence (P42336 whole entry) above, with H1047R counted along it

Series [11] has as its target T1, Phosphatidylinositol 4,5-bisphosphate 3-kinase catalytic subunit alpha isoform. Put plainly: Inhibition of PI3K p110alpha H1047R mutant in human HCT116 cells assessed as inhibition of AKT/PKB phosphorylation at Ser473 incubated for 15 mins prior to insulin stimulation measured after 5 mins by immunoblot analysis. It is filed as cell-based, HCT-116.
Series [12] can be described thus: Cmax in C57 mouse at 10 mg/kg, ip. The format is ADME, organism-based. Further details: dose 10 mg/kg, route intraperitoneal. To be noted: in vivo. Summed up:
as §2

The nature of series [13]: Tmax in C57 mouse at 10 mg/kg, ip. Further details: dose 10 mg/kg, route intraperitoneal. To be noted: in vivo. The format is ADME, organism-based. An outline of the steps: as §2
A short description of series [14]: AUC (infinity) in C57 mouse at 10 mg/kg, ip. More on the design: dose 10 mg/kg, route intraperitoneal, time infinity. It is filed as ADME, organism-based. Particulars: plasma. Summed up: as §2
In series [15] the test system is Mus musculus. Nature of the series: Toxicity in rag1-deficient mouse xenografted with human U87MG cells assessed as mortality without preceding sings of toxicity at 60 mg/kg, ip qd after 14 days relative to control. The format is organism-based, U-87MG ATCC. More on the design: dose 60 mg/kg, route intraperitoneal. Particulars: in vivo, 336 h.
Series [16] in a line: Antitumor activity against human U87MG cells xenografted in rag1-deficient mouse assessed as tumor growth inhibition at 60 mg/kg, ip qd measured after 7 days relative to control. Particulars: U-87 MG, 168 h, read-out: TGI.
Series [17] relates to Mus musculus. Nature of the series: Toxicity in rag1-deficient mouse xenografted with human U87MG cells assessed as body weight loss at 40 mg/kg, ip qd after 14 days relative to control. It is filed as organism-based, U-87MG ATCC. Further details: dose 40 mg/kg, route intraperitoneal. To be noted: in vivo, 336 h.
Series [18] deals with Mus musculus. Put plainly: Toxicity in rag1-deficient mouse xenografted with human U87MG cells assessed as mortality at 40 mg/kg, ip qd after 14 days relative to control. The format is organism-based, U-87MG ATCC. More on the design: dose 40 mg/kg, route intraperitoneal. To be noted: in vivo, 336 h. An outline of the steps: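 Female specific-pathogen-free Rag1−/− mice given 5 × 10⁶ U87MG cells s.c. in PBS on the right flank. Dosing started 3–4 weeks later, once tumors averaged about 8 mm. Drug was given i.p. daily for 14 days at 10 mL/kg as free base, in 10% DMSO, 15% Cremophor EL, 15% EtOH and 60% saline. Bodyweight and tumor volume were recorded every 2–3 days.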

Series [19] can be described thus: Antitumor activity against human U87MG cells xenografted in rag1-deficient mouse assessed as tumor growth inhibition at 40 mg/kg, ip qd measured after 7 days relative to control. To be noted: U-87 MG, 168 h, read-out: TGI.

Sequence of PI3K p110 beta/p85 alpha (P27986 whole entry): as the sequence (P27986 whole entry) above
Sequence of PI3K p110 beta/p85 alpha (P42338 whole entry): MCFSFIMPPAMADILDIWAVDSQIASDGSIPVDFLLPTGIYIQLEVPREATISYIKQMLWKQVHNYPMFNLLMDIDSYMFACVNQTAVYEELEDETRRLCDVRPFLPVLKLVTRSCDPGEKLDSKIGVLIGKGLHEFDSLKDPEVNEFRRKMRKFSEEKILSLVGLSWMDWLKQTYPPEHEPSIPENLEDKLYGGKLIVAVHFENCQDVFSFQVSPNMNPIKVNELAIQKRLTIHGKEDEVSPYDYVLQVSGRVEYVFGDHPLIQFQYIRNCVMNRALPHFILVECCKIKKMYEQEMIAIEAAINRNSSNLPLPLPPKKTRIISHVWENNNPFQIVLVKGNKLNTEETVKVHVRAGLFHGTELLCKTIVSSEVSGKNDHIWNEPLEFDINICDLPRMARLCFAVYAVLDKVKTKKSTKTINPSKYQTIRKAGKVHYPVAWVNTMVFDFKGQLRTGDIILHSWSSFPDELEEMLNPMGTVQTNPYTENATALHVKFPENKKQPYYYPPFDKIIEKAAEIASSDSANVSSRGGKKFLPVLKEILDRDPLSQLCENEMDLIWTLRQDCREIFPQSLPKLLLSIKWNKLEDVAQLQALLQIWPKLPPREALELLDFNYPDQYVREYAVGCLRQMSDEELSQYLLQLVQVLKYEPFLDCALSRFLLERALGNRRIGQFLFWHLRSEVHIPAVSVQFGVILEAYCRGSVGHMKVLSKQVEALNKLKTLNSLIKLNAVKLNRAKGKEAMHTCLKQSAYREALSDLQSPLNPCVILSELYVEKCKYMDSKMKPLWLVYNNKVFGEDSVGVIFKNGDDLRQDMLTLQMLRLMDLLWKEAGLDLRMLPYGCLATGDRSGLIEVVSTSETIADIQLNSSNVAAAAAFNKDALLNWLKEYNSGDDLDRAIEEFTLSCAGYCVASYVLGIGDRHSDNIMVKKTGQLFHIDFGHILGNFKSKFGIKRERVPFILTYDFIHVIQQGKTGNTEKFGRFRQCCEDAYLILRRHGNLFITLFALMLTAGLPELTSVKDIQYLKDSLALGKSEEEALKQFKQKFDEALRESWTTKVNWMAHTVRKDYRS
Sequence of PI3-kinase p110-delta/p85-alpha (P27986 whole entry): as the sequence (P27986 whole entry) above
Sequence of PI3-kinase p110-delta/p85-alpha (O00329 whole entry): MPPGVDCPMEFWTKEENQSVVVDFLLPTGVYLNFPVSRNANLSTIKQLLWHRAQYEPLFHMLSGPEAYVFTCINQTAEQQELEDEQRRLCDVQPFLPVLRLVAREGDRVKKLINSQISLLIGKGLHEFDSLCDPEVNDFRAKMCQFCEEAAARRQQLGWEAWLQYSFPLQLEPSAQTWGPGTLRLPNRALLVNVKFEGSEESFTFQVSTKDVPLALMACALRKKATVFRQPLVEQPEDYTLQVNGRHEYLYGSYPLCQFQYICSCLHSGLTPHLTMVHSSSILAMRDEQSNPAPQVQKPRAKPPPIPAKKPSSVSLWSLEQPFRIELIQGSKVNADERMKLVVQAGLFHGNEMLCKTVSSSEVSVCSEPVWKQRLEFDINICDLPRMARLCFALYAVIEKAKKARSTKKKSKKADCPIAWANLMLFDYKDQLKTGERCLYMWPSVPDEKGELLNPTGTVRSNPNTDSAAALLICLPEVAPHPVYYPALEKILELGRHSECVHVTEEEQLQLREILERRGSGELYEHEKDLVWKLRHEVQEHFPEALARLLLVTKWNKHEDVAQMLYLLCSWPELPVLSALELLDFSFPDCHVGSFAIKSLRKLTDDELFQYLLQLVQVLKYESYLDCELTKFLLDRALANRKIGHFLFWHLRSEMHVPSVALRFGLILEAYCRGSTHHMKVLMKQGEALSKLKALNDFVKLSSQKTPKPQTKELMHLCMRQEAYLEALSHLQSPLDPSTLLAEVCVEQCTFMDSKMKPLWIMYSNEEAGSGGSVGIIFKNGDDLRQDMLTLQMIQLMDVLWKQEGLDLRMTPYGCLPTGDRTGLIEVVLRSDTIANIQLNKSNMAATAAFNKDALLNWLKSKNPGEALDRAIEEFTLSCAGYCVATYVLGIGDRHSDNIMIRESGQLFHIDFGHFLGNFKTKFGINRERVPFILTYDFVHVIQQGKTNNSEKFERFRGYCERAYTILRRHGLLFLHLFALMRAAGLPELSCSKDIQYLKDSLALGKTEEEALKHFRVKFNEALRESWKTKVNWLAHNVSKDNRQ

As usually defined, the IC50 is the concentration that inhibits the measured activity by half. Take `O=C(O)COc1cccc2c1nc(C(F)F)n2-c1nc(N2CCOCC2)nc(N2CCOCC2)n1`: the half-maximal inhibitory concentration (IC50) in [1] worked out at 3400 nM; in series [2], 8500 nM; in series [3], 39 nM; at PI3K p110 beta/p85 alpha, 274 nM; in series [4], 52 nM.
One may read the solubility as how much of the substance goes into solution per volume. On to `CN(C)CCCOc1cccc2c1nc(C(F)F)n2-c1nc(N2CCOCC2)nc(N2CCOCC2)n1.Cl`, for which, in series [5], the solubility came to 25 mg/mL.
For `NCCC(=O)Nc1cccc2c1nc(C(F)F)n2-c1nc(N2CCOCC2)nc(N2CCOCC2)n1`, the IC50 in series [1] is 120 nM; in series [2] it was 440 nM; in [3] it was 210 nM; at PI3K p110 beta/p85 alpha, 3010 nM; in [4], 855 nM.
For `CN(C)CCC(=O)Nc1cccc2c1nc(C(F)F)n2-c1nc(N2CCOCC2)nc(N2CCOCC2)n1`, in that order: 140 nM, 290 nM, 112 nM, 1260 nM and 486 nM.
For `Cn1c(=O)n(-c2ccc(C(C)(C)C#N)cc2)c2c3cc(-c4cnc5ccccc5c4)ccc3ncc21` [DACTOLISIB], in the series on Mus musculus [6], the Activity was found to be 5%. Besides, in [7], the inhibition in vivo at 15 mg/kg stood at 60.3%.
Regarding `NCCCOc1cccc2c1nc(C(F)F)n2-c1nc(N2CCOCC2)nc(N2CCOCC2)n1`, the IC50 was 9 nM in [1]; 32 nM in series [2]; 28 nM in series [3]; 75 nM on PI3K p110 beta/p85 alpha; 28 nM in series [4].
The half-life is how long it takes for the measured level to halve. By Cmax is commonly meant the maximum level reached in the sampled fluid or tissue. As a reminder, the Tmax is the time at which the peak concentration occurs. The term AUC(0-inf) denotes total exposure, with the tail of the curve extrapolated. Low readings indicate less exposure, high ones more exposure. As to `CN(C)CCCOc1cccc2c1nc(C(F)F)n2-c1nc(N2CCOCC2)nc(N2CCOCC2)n1`, the Activity in the series with Mus musculus [8] was 5%; with Mus musculus [15] it was “Toxic”. This compound had a half-life in series [9] of 93.6 min. Moreover, the IC50 in series [10] is 74 nM; in [11], 36 nM; in series [1], 40 nM; in series [2], 170 nM; in series [3], 4.5 nM; on PI3K p110 beta/p85 alpha, 7.3 nM. Besides, in series [4], the IC50 amounted to 11 nM. The compound further gave a Cmax in [12] of 1940 nM. Moreover, the Tmax in [13] was 15 min. Also, the AUC(0-inf) in series [14] is 2.59 µM·h. Moreover, the inhibition in vivo at 60 mg/kg in series [16] worked out at 56.3%.
`OC(COc1cccc2c1nc(C(F)F)n2-c1nc(N2CCOCC2)nc(N2CCOCC2)n1)CN1CCOCC1` (stereo not given): the IC50 in series [1] was determined as 25 nM; in [2], 54 nM; in series [3] it was 5.5 nM; at PI3K p110 beta/p85 alpha it was 53 nM; in [4], 41 nM.
Consider `OCCOc1cccc2c1nc(C(F)F)n2-c1nc(N2CCOCC2)nc(N2CCOCC2)n1`, for which the IC50 came to 60 nM in [1]; 60 nM in series [2]; 2.6 nM in series [3]; 16 nM at PI3K p110 beta/p85 alpha; 5.3 nM in series [4].
With `CN(C)CC(O)COc1cccc2c1nc(C(F)F)n2-c1nc(N2CCOCC2)nc(N2CCOCC2)n1` (stereo not given), the IC50 was found to be 110 nM in series [1]; 330 nM in [2]; 13 nM in [3]; 30 nM on PI3K p110 beta/p85 alpha; 33 nM in series [4].
For `CN(C)CCNc1cccc2c1nc(C(F)F)n2-c1nc(N2CCOCC2)nc(N2CCOCC2)n1`, in that order: 110 nM, 200 nM, 15 nM, 73 nM and 174 nM.
In the same order, the values of `OCCCOc1cccc2c1nc(C(F)F)n2-c1nc(N2CCOCC2)nc(N2CCOCC2)n1` are 18 nM, 71 nM, 22 nM, 170 nM and 10 nM.
In the same order, the values of `CN(C)CC(=O)Nc1cccc2c1nc(C(F)F)n2-c1nc(N2CCOCC2)nc(N2CCOCC2)n1` are 50 nM, 50 nM, 99 nM, 1040 nM and 379 nM.
For `FC(F)c1nc2ccccc2n1-c1nc(N2CCOCC2)nc(N2CCOCC2)n1` [ZSTK-474], the Activity is listed as 19% with Mus musculus [17] and “Toxic” in the series with Mus musculus [18]. In [19], the inhibition in vivo at 40 mg/kg was 67.6%.
As to `OCC(O)COc1cccc2c1nc(C(F)F)n2-c1nc(N2CCOCC2)nc(N2CCOCC2)n1` (stereo not given), the IC50 in series [1] is 25 nM; in series [2] it was 26 nM; in series [3] it was 4.7 nM; at PI3K p110 beta/p85 alpha it was 24 nM; in [4] it was 12 nM.
For `NCCOc1cccc2c1nc(C(F)F)n2-c1nc(N2CCOCC2)nc(N2CCOCC2)n1`, in that order: 22 nM, 52 nM, 20 nM, 130 nM and 17 nM.
For `NCC(=O)Nc1cccc2c1nc(C(F)F)n2-c1nc(N2CCOCC2)nc(N2CCOCC2)n1`, in that order: 60 nM, 140 nM, 52 nM, 740 nM and 119 nM.
As to `FC(F)c1nc2c(OCCN3CCOCC3)cccc2n1-c1nc(N2CCOCC2)nc(N2CCOCC2)n1`, the IC50 in series [1] amounted to 71 nM; in series [2], 105 nM; in [3] it was 53 nM; on PI3K p110 beta/p85 alpha, 150 nM; in [4], 130 nM.
In the same order, the values of `FC(F)c1nc2c(OCCCN3CCOCC3)cccc2n1-c1nc(N2CCOCC2)nc(N2CCOCC2)n1` are 30 nM, 60 nM, 18 nM, 76 nM and 29 nM.
For `CN(C)CCOc1cccc2c1nc(C(F)F)n2-c1nc(N2CCOCC2)nc(N2CCOCC2)n1`, in that order: 150 nM, 450 nM, 19 nM, 105 nM and 35 nM.

For the origin of these results see ChEMBL document CHEMBL2390847, “Synthesis and biological evaluation of novel phosphatidylinositol 3-kinase inhibitors: Solubilized 4-substituted benzimidazole analogs of 2-(difluoromethyl)-1-[4,6-di(4-morpholinyl)-1,3,5-triazin-2-yl]-1H-benzimidazole (ZSTK474)” (Eur J Med Chem, 2013).
